According to ChEMBL document CHEMBL5352503, “Nonpeptidic Oxazole-Based Prolyl Oligopeptidase Ligands with Disease-Modifying Effects on α-Synuclein Mouse Models of Parkinson's Disease” (J Med Chem, 2023):
Active and inactive are the calls of the source. The calls are words filed in the database; no cut-off is given here.

Assays:
[1] = biological target: Alpha-synuclein (Homo sapiens) (UniProt P37840); assay: Inhibition of alpha-synuclein (unknown origin) dimerization transfected in mouse Neuro2a cells assessed as reduction in aggregation at 10 uM incubated for 4 hrs by split Gaussia luciferase-based assay relative to control; values are per cent of control
[2] = biological target: Dipeptidyl peptidase 2 (Homo sapiens) (UniProt Q9UHL4); assay: Inhibition of recombinant human DPP2 using Lys-Ala-pNA as substrate at 1 to 10 uM preincubated for 15 mins followed by substrate addition and measured for 10 mins; settings: dose 1-10 µM, time 25.0 min
Outline: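 Recombinant human DPP2 with 1 mM Lys-Ala-pNA, pH 5.5, in 100 mM NaAc, 10 mM EDTA and 14 μg/mL aprotinin. Compound at 1 and 10 μM, preincubated 15 min at 37 °C. pNA release read kinetically at 405 nm for at least 10 min at 37 °C.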

[3] = Permeability of the compound across blood brain barrier in C57BL/6JRccHsd mouse at 1.11 uM, ip measured at 30 mins by LC-MS analysis; format: ADME, organism-based; settings: 0.5 h
Outline: (§1)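 Male C57BL/6JRCcHsd mice, 10 weeks old, dosed 10 mg/kg i.p. in 5% Tween-20 in 0.9% NaCl. Brains collected at 15, 30, 45, 60, 120 and 180 min. Brain compound concentration measured by LC-MS, and AUC0–180 min calculated.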

[4] = biological target: Alpha-synuclein (Homo sapiens) (UniProt P37840); assay: Inhibition of alpha-synuclein (unknown origin) dimerization transfected in mouse Neuro2a cells at 10 uM incubated for 4 hrs by Protein-fragment complementation assay; format: cell-based
HEK293 [5] = assay: Activation of PP2A in HEK293 cells assessed as increase in total PP2Ac level at 10 uM incubated for 24 hrs by immunoblot analysis; format: cell-based; settings: Homo sapiens, filed as activator
Outline: (§2)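 HEK-293 cells seeded 500,000/well, attached overnight, then exposed to compound (0.1% DMSO vehicle) for 4 or 24 h. Lysed in RIPA. Western blot with 30 μg protein on 4–20% gels, PVDF transfer, skim-milk block, primary antibody overnight at +4 °C. Detection by chemiluminescence, band OD normalized to β-actin or vinculin. pPP2Ac is the Tyr307-phosphorylated form.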

HEK293 [6] = assay: Induction of autophagic flux in HEK293 cells expressing GFP-LC3B-RFP at 10 uM incubated for 24 hrs by Hoechst staining based assay; format: functional, cell-based; settings: Homo sapiens
Mus musculus [7] = assay: (§3) Neuroprotective activity against AAV2-CBA-alpha-synuclein virus vector injected C57BL/6JRccHsd mouse model of Parkinson's disease assessed as change in tyrosine hydroxylase positive dopaminergic neuron immunoreactivity in substantia nigra pars compacta at 10 mg/kg/day, ip administered for 2 weeks by optical density based analysis; format: functional, organism-based
[8] = biological target: Alpha-synuclein (Homo sapiens) (UniProt P37840); assay: Inhibition of alpha-synuclein (unknown origin) dimerization transfected in PREP knockout HEK293 cells at 10 uM incubated for 4 hrs by luminescence based multimode plate reader method; format: cell-based
Outline: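 Split Gaussia luciferase protein-fragment complementation in HEK-293 PREP-KO cells, run like the N2A protocol. Cells transfected with αSyn-Gluc1 and αSyn-Gluc2; 48 h later treated 4 h at 10 μM. Luminescence read after injecting native coelenterazine.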

HEK293 [9] = assay: Activation of PP2A in HEK293 cells assessed as decrease in phosphorylated PP2Ac level at 10 uM incubated for 24 hrs by immunoblot analysis; format: cell-based; settings: Homo sapiens
Outline: as §2

HEK293 [10] = assay: Activation of PP2A in HEK293 cells by measuring decrease in ratio between Tyr307 phosphorylated inactive PP2Ac to total PP2Ac at 1 uM incubated for 4 hrs by Western blot analysis; format: cell-based; settings: Homo sapiens, filed as activator
Outline: as §2

SH-SY5Y = assay: Cytotoxicity against human SH-SY5Y cells assessed as cell viability at 1 to 100 uM incubated for 24 hrs by MTT assay; format: toxicity, cell-based; settings: dose 1-100 µM
Mus musculus [11] = assay: Upregulation of LC3B-II level in C57BL/6JRccHsd mouse brain at 10 mg/kg, ip measured after 45 mins by Western blot analysis; format: functional, organism-based
Outline: (§4)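 Mice given 10 mg/kg i.p. in 5% Tween-20 in 0.9% NaCl, with vehicle-injected controls. Brains collected 45 min after injection. Homogenates analysed by Western blot for pPP2A, PP2A and LC3BII, with OD normalized to β-actin or vinculin.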

HEK293 [12] = assay: Activation of PP2A in HEK293 cells assessed as increase in total PP2Ac level at 10 uM incubated for 4 hrs by immunoblot analysis; format: cell-based; settings: Homo sapiens, filed as activator
Outline: as §2

Mus musculus [13] = assay: (§5) Neuroprotective activity against AAV2-CBA-GFP injected C57BL/6JRccHsd mouse model of Parkinson's disease assessed as change in tyrosine hydroxylase positive cell count in substantia nigra pars compacta at 10 mg/kg/day, ip administered for 2 weeks by optical density based analysis; format: functional, organism-based
Mus musculus [14] = assay: Downregulation of alpha-syn oligomer expression in C57BL/6JRccHsd mouse striatum injected with AAV2-CBA-alpha-synuclein virus at 10 mg/kg/day, ip administered for 2 weeks by optical density based analysis; format: functional, organism-based
Outline: (§6)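 Unilateral AAV2-CBA-αSyn was injected above the SNpc of male C57BL/6JRCcHsd mice. Dosing at 10 mg/kg/day i.p. by Alzet minipump began 4 weeks after injection. Brain sections were immunostained for oligomer-specific αSyn and optical density was measured in striatum and SNpc, with n = 7–9/group, reported as mean ± SEM.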

Mus musculus [15] = assay: as §5, with “AAV2-CBA-alpha-synuclein virus vector” for “AAV2-CBA-GFP”; format: functional, organism-based
HEK293 [16] = assay: Activation of PP2A in HEK293 cells assessed as decrease in inactive phosphorylated PP2Ac level at 1 uM incubated for 4 hrs by Western blot analysis; format: cell-based; settings: Homo sapiens, filed as activator
Outline: as §2

HEK293 [17] = assay: Activation of PP2A in HEK293 cells assessed as increase in total PP2Ac level at 0.01 to 50 uM incubated for 4 hrs by Western blot analysis; format: cell-based; settings: Homo sapiens, filed as activator, dose 0.01-50 µM
Outline: as §2

Mus musculus [18] = assay: (§7) Neuroprotective activity against AAV2-CBA-GFP injected C57BL/6JRccHsd mouse model of Parkinson's disease assessed as change in tyrosine hydroxylase positive dopaminergic neuron immunoreactivity in striatum at 10 mg/kg/day, ip administered for 2 weeks by optical density based analysis; format: functional, organism-based
HEK293 [19] = assay: Activation of PP2A in HEK293 cells assessed as increase in LC3B-II level at 0.1 to 10 uM incubated for 4 hrs by Western blot analysis; format: cell-based; settings: Homo sapiens, filed as activator, dose 0.1-10 µM
Outline: as §2

Mus musculus [20] = assay: Downregulation of alpha-syn oligomer in C57BL/6JRccHsd mouse substantia nigra pars compacta injected with AAV2-CBA-alpha-synuclein virus at 10 mg/kg/day, ip administered for 2 weeks by optical density based analysis; format: functional, organism-based
Outline: as §6

[21] = Activation of PP2A in HEK293 cells by measuring decrease in ratio between Tyr307 phosphorylated inactive PP2Ac to total PP2Ac incubated for 4 hrs by Western blot analysis; format: cell-based; settings: Homo sapiens, HEK293, 4 h
Outline: as §2

[22] = biological target: Dipeptidyl peptidase 4 (Homo sapiens) (UniProt P27487); assay: Inhibition of human DPP4 using Ala-Pro-para-nitroanilide as substrate at 1 to 10 uM preincubated for 15 mins followed by substrate addition and measured for 10 mins; settings: dose 1-10 µM, time 25.0 min
Outline: (§8)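 Ala-Pro-pNA substrate at 25 μM for DPP4 (purified from human seminal plasma) or 150 μM for DPP9 (Sf9-expressed). Buffer pH 7.4: 0.05 M HEPES-NaOH, 0.1% Tween-20, 0.1 mg/mL BSA, 150 mM NaCl. Compound at 1 and 10 μM final, preincubated 15 min at 37 °C. pNA release read kinetically at 405 nm for at least 10 min.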

Neuron = assay: Cytotoxicity against mouse primary neurons cells assessed as cell viability at 1 to 100 uM incubated for 48 hrs by MTT assay; format: toxicity, cell-based; settings: dose 1-100 µM
[23] = Drug elimination in C57BL/6JRccHsd mouse brain at 10 mg/kg, ip measured at 180 mins by LC-MS analysis; format: ADME, organism-based; settings: in vivo, 3 h
Outline: as §1

[24] = biological target: Prolyl endopeptidase FAP (Homo sapiens) (UniProt Q12884); assay: Inhibition of human FAP expressed in Sf9 insect cells using […] at 1 to 10 uM preincubated for 15 mins followed by substrate addition and measured for 10 mins; settings: dose 1-10 µM, time 25.0 min
Outline: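 Z-Gly-Pro-AMC at 50 μM, pH 8, in 0.05 M Tris-HCl with 0.1% glycerol, 1 mg/mL BSA and 140 mM NaCl. Enzyme preincubated with compound 15 min at 37 °C. AMC release read kinetically at ex 380/em 465 nm for at least 10 min at 37 °C.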

Mus musculus [25] = assay: as §3, with “AAV2-CBA-GFP” for “AAV2-CBA-alpha-synuclein virus vector”; format: functional, organism-based
[26] = biological target: Dipeptidyl peptidase 9 (Homo sapiens) (UniProt Q86TI2); assay: Inhibition of human DPP9 expressed in Sf9 insect cells using Ala-Pro-para-nitroanilide as substrate at 1 to 10 uM preincubated for 15 mins followed by substrate addition and measured for 10 mins; settings: dose 1-10 µM, time 25.0 min
Outline: as §8

HEK293 [27] = assay: Induction of autophagy in PREP knockout HEK293 cells assessed as LC3B-II expression level at 10 uM incubated for 24 hrs by Western blot analysis; format: functional, cell-based; settings: Homo sapiens
Outline: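 HEK-293 PREP-KO cells, grown with 20% FBS, plated 500,000/well and attached overnight. Treated at 10 μM for 4 or 24 h (0.1% DMSO vehicle), then lysed in RIPA. LC3BII measured by Western blot, 30 μg protein loaded, band OD normalized to β-actin or vinculin.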

Mus musculus [28] = assay: Upregulation of total PP2Ac level in C57BL/6JRccHsd mouse brain at 10 mg/kg, ip measured after 45 mins by Western blot analysis; format: functional, organism-based
Outline: as §4

HEK293 [29] = assay: Activation of PP2A in HEK293 cells assessed as increase in LC3B-II level at 10 uM incubated for 4 hrs by immunoblot analysis; format: cell-based; settings: Homo sapiens, filed as activator
Outline: as §2

Mus musculus [30] = assay: Anti-parkinson activity in AAV2-CBA-alpha-synuclein virus vector injected Parkinson's disease C57BL/6JRccHsd mouse model assessed as motor deficit by measuring decrease in use of ipsilateral forepaw usage at 10 mg/kg/day, ip administered for 2 to 4 weeks of treatment by cylinder test; format: functional, organism-based; settings: time 2-4 weeks
Outline: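 Male C57BL/6JRCcHsd mice, 10–11 weeks old, got a unilateral AAV2-CBA-αSyn injection above the SNpc. Dosing started 4 weeks later at 10 mg/kg/day i.p. by Alzet minipump. Ipsilateral forepaw use was scored by cylinder test at 6 and 8 weeks post-injection, against vehicle-treated αSyn-injected and AAV-GFP control mice. Two-way ANOVA with Dunnett's comparisons was used.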

HEK293 [31] = assay: Activation of PP2A in HEK293 cells assessed as decrease in phosphorylated PP2Ac level at 10 uM incubated for 4 hrs by immunoblot analysis; format: cell-based; settings: Homo sapiens, filed as activator
Outline: as §2

[32] = In vivo inhibition of PREP in C57BL/6JRccHsd mouse liver at 10 mg/kg, ip measured for 3 hrs by LC-MS analysis relative to control; format: functional
HEK293 [33] = assay: Activation of PP2A in HEK293 cells assessed as increase in LC3B-II level at 10 uM incubated for 24 hrs by immunoblot analysis; format: cell-based; settings: Homo sapiens, filed as activator
Outline: as §2

HEK293 [34] = assay: Cytotoxicity against HEK293 cells assessed as cell viability at 1 to 100 uM incubated for 24 hrs by MTT assay; format: toxicity, cell-based; settings: human, hek293, 24 h, dose 1-100 µM
[35] = biological target: Alpha-synuclein (Homo sapiens) (UniProt P37840); assay: Inhibition of alpha-synuclein (unknown origin) dimerization transfected in HEK293 cells at 10 uM incubated for 4 hrs by luminescence based multimode plate reader method; format: cell-based
Mus musculus [36] = assay: as §7, with “AAV2-CBA-alpha-synuclein virus vector” for “AAV2-CBA-GFP”; format: functional, organism-based
[37] = Permeability of the compound across blood brain barrier in C57BL/6JRccHsd mouse at 1.86 uM, ip measured at 15 mins by LC-MS analysis; format: ADME, organism-based; settings: 0.25 h
Outline: as §1

Sequence of Dipeptidyl peptidase 9 (Homo sapiens) (Q86TI2 2-863 limits assumed): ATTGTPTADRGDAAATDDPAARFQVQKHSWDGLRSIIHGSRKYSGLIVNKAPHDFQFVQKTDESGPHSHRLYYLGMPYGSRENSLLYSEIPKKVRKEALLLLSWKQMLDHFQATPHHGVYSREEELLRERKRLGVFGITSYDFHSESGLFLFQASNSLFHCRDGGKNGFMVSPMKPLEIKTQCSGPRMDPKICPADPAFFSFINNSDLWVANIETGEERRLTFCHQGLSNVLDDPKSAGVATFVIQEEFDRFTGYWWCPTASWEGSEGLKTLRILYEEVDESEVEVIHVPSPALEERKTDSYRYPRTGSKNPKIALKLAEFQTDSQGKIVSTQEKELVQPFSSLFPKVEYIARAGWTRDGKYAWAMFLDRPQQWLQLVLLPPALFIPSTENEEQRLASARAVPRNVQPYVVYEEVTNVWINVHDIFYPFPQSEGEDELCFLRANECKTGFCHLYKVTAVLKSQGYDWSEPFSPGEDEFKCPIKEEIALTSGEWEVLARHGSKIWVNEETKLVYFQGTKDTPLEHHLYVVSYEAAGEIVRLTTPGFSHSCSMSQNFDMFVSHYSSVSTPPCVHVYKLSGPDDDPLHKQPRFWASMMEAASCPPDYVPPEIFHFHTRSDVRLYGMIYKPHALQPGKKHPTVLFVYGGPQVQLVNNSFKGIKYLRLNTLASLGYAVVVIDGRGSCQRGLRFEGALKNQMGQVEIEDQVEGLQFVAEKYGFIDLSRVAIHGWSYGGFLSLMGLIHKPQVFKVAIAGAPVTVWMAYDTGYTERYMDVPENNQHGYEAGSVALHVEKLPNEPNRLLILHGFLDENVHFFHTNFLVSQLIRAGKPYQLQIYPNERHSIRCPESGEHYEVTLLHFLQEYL
Sequence of Prolyl endopeptidase FAP (Homo sapiens) (Q12884 whole entry): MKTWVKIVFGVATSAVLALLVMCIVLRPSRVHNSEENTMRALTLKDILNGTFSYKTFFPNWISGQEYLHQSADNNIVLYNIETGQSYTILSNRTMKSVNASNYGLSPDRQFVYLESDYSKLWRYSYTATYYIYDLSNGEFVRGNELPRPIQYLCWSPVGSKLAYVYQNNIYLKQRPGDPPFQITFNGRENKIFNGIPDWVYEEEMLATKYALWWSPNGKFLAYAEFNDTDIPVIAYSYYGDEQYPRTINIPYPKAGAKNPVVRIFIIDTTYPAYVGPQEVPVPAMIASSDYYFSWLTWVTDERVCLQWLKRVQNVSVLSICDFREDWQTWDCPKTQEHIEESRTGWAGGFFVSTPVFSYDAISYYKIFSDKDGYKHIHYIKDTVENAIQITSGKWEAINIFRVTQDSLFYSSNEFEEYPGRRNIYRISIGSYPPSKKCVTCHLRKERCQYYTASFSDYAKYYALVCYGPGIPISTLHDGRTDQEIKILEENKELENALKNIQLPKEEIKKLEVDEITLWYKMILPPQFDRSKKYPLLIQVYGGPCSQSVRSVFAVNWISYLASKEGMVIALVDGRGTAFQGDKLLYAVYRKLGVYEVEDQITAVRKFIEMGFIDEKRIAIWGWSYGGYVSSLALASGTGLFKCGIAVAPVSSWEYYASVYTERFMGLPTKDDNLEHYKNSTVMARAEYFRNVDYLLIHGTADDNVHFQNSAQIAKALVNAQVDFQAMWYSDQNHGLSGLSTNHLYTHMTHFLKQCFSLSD
Sequence of Dipeptidyl peptidase 4 (Homo sapiens) (P27487 whole entry, looked up): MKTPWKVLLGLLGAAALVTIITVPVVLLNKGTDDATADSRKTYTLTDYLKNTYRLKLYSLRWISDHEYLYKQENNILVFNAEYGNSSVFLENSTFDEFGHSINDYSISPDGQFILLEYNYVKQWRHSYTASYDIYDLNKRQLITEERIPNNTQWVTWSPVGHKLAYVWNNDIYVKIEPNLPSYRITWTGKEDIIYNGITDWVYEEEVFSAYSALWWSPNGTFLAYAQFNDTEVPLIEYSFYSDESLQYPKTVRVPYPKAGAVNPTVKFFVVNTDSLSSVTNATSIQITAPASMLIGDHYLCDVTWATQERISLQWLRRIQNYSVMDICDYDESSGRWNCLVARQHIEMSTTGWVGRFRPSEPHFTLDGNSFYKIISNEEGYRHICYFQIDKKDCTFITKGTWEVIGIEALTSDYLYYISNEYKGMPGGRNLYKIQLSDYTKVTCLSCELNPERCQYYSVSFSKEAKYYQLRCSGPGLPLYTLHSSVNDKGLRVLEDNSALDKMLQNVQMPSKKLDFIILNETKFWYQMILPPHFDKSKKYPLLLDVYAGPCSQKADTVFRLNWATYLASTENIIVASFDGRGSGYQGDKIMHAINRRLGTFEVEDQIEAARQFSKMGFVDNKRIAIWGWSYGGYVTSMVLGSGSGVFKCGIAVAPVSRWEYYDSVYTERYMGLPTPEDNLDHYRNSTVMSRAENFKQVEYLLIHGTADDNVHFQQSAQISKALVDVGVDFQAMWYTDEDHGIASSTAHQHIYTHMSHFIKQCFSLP

COc1cc(CCc2nc(C)c(N3CCC[C@H]3C#N)o2)cc(OC)c1
residual activity [1]: 100%

Cc1nc(CCCc2ccccc2)oc1N1CCC[C@H]1C#N
inhibition [2]: inactive | pBBB [3]: Permeable | inhibition [4]: Active | Activity (HEK293 [5]): Active | Activity (HEK293 [6]): Active | Activity (Mus musculus [7]): inactive | inhibition [8]: inactive | Activity (HEK293 [9]): inactive | Activity (HEK293 [10]): Active | Activity (SH-SY5Y): Non-Toxic | Activity (Mus musculus [11]): Active | Activity (HEK293 [12]): Active | Activity (Mus musculus [13]): inactive | Activity (Mus musculus [14]): Active | Activity (Mus musculus [15]): inactive | Activity (HEK293 [16]): Active | Activity (HEK293 [17]): Active | Activity (Mus musculus [18]): inactive | Activity (HEK293 [19]): Active | Activity (Mus musculus [20]): inactive | EC50 [21]: 275 nM | inhibition [22]: inactive | Activity (Neuron): Non-Toxic | Drug excretion [23]: Not Active | inhibition [24]: inactive | Activity (Mus musculus [25]): inactive | inhibition [26]: inactive | Activity (HEK293 [27]): inactive | Activity (Mus musculus [28]): Active | Activity (HEK293 [29]): Active | Activity (Mus musculus [30]): Active | Activity (HEK293 [31]): Active | inhibition in vivo at 10 mg/kg [32]: ~25% | Activity (HEK293 [33]): Active | Activity (HEK293 [34]): Non-Toxic | inhibition [35]: Active | Activity (Mus musculus [36]): inactive | pBBB [37]: Permeable
